In ChEMBL document CHEMBL1156283, “Discovery and optimization of 2-(4-substituted-pyrrolo[2,3-b]pyridin-3-yl)methylene-4-hydroxybenzofuran-3(2H)-ones as potent and selective ATP-competitive inhibitors of the mammalian target of rapamycin (mTOR)” (Bioorg Med Chem Lett, 2010):

Experiments:
[1] = biological target: Tyrosine-protein kinase ABL1 (Homo sapiens, UniProt P00519); test: Inhibition of ABL1
[2] = biological target: Glycogen synthase kinase-3 beta (Homo sapiens, UniProt P49841); test: Inhibition of GSK3-beta
[3] = biological target: Cyclin-dependent kinase 2 (Homo sapiens, UniProt P24941); test: Inhibition of CDK2
[4] = biological target: Fibroblast growth factor receptor 1 (Homo sapiens, UniProt P11362)
[5] = biological target: Glycogen synthase kinase-3 alpha (Homo sapiens, UniProt P49840); test: Inhibition of GSK3alpha
[6] = biological target: Tyrosine-protein kinase Lyn (Homo sapiens, UniProt P07948); test: Inhibition of LYN A
[7] = biological target: Tyrosine-protein kinase HCK (Homo sapiens, UniProt P08631); test: Inhibition of HCK
[8] = biological target: Cyclin-dependent kinase 1 (Homo sapiens, UniProt P06493); test: Inhibition of CDK1
[9] = biological target: Mitogen-activated protein kinase 1 (Homo sapiens, UniProt P28482)
[10] = biological target: MAP kinase-activated protein kinase 2 (Homo sapiens, UniProt P49137)
Aurora kinase B = Aurora kinase B (Homo sapiens, UniProt Q96GD4); test: Inhibition of Aurora B
[11] = biological target: Ribosomal protein S6 kinase alpha-1 (Homo sapiens, UniProt Q15418); test: Inhibition of RSK1
[12] = biological target: Serine/threonine-protein kinase mTOR (Homo sapiens, UniProt P42345); test: Inhibition of mTOR
[13] = biological target: Phosphatidylinositol 4,5-bisphosphate 3-kinase catalytic subunit alpha isoform (Homo sapiens, UniProt P42336); test: Inhibition of PI3Kalpha
LNCaP = test: Cytotoxicity against human LNCAP cells; assay type: functional, cell-based
Homo sapiens = organism: Homo sapiens; test: Selectivity ratio of IC50 for PI3Kalpha to IC50 for mTOR
In short: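 Selectivity is calculated as the IC50 against PI3K divided by the IC50 against mTOR.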

[14] = Half life in mouse microsomes in phase 1/2 using NADPH and UDPGA as a cofacto; assay type: ADME, Microsome
[15] = Half life in mouse microsomes in phase 1 using NADPH as a cofactor; assay type: ADME, Microsome

Sequence of Phosphatidylinositol 4,5-bisphosphate 3-kinase catalytic subunit alpha isoform (P42336 whole entry, canonical isoform): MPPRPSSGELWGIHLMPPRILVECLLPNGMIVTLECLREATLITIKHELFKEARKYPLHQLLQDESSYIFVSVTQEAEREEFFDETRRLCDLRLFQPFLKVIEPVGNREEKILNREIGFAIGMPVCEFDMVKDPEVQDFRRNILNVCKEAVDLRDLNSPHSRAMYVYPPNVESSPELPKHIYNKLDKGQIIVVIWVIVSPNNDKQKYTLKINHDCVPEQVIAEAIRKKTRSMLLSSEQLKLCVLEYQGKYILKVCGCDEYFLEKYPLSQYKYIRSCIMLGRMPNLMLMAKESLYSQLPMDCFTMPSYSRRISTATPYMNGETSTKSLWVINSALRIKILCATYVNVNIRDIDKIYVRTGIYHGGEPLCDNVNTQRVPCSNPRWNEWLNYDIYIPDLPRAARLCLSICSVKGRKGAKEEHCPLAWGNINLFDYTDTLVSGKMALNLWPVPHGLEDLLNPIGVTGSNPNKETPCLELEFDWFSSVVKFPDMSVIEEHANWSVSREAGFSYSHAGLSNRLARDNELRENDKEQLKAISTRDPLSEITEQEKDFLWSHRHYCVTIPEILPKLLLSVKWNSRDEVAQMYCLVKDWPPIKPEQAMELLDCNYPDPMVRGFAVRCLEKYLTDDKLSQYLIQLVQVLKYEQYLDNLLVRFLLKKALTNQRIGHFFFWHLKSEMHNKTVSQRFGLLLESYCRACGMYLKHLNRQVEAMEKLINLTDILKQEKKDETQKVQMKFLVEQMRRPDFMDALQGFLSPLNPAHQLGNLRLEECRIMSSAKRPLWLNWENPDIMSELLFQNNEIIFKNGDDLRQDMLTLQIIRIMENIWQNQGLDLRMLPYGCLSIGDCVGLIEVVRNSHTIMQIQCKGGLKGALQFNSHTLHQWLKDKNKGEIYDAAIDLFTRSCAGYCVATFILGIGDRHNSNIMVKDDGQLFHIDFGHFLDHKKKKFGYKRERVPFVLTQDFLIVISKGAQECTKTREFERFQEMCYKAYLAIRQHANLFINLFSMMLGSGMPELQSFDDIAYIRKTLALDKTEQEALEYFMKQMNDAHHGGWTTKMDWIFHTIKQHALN
Sequence of Tyrosine-protein kinase ABL1 (P00519 whole entry): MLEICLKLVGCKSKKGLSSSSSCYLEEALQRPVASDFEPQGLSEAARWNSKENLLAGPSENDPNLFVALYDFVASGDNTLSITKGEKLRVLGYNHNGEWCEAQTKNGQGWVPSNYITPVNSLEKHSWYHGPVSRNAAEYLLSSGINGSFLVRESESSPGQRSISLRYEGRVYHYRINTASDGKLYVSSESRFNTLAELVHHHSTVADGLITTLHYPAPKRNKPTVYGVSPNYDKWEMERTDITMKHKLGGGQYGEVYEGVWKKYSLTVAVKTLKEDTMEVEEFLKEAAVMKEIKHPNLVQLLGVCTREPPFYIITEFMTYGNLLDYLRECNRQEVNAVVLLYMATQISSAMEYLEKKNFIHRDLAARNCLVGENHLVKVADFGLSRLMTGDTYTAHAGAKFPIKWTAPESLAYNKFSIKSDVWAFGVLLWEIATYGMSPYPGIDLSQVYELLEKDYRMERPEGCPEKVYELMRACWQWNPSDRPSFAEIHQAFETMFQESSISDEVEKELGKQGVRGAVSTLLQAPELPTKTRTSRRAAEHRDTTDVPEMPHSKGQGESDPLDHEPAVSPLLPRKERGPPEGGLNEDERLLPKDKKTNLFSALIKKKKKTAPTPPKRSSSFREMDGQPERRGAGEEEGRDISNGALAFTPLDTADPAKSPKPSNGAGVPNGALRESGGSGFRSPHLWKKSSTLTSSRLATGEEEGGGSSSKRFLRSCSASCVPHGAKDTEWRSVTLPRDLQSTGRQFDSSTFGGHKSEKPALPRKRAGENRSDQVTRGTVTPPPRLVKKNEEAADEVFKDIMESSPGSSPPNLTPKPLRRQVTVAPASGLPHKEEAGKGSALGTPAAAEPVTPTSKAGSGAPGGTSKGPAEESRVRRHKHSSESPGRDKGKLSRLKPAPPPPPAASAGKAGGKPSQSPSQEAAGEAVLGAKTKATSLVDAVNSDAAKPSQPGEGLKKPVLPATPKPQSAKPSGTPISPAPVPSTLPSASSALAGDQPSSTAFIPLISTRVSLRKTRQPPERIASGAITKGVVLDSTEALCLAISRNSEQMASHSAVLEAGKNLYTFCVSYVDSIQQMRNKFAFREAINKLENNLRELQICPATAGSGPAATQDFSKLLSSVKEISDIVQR
Sequence of Tyrosine-protein kinase HCK (P08631 whole entry): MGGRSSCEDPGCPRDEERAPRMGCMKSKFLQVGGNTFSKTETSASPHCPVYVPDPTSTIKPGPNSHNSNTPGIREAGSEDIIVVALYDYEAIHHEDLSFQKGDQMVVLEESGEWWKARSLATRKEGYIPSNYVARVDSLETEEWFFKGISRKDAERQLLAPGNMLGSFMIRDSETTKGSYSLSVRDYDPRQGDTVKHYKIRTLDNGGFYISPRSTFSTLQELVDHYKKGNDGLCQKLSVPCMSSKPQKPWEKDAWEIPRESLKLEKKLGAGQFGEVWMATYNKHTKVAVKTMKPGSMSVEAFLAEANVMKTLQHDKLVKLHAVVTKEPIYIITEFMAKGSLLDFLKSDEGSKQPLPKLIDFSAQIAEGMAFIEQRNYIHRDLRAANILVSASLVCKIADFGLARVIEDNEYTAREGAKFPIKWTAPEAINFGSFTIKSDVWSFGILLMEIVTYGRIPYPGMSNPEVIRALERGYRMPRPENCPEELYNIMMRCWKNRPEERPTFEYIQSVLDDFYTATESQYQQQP
Sequence of MAP kinase-activated protein kinase 2 (P49137 whole entry): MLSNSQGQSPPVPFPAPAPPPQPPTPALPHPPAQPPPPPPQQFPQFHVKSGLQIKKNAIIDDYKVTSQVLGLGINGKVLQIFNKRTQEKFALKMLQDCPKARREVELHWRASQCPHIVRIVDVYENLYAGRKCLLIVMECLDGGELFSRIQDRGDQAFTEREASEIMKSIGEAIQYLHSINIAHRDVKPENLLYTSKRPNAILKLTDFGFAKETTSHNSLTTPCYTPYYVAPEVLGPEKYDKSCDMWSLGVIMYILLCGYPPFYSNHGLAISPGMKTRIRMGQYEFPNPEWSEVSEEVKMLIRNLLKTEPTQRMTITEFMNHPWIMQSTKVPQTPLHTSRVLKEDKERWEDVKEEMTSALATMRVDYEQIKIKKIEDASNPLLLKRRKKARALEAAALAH
Sequence of Glycogen synthase kinase-3 beta (P49841 whole entry): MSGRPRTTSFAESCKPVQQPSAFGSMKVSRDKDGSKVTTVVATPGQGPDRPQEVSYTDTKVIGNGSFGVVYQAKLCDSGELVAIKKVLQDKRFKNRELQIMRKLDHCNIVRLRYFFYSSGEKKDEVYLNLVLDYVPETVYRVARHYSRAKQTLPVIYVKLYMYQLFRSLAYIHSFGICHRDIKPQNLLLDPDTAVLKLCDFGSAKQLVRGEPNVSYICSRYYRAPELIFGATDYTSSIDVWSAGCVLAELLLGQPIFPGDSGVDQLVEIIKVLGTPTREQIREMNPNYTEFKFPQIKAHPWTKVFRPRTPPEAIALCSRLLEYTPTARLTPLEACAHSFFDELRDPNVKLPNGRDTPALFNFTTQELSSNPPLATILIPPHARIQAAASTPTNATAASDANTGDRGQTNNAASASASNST
Sequence of Glycogen synthase kinase-3 alpha (P49840 whole entry): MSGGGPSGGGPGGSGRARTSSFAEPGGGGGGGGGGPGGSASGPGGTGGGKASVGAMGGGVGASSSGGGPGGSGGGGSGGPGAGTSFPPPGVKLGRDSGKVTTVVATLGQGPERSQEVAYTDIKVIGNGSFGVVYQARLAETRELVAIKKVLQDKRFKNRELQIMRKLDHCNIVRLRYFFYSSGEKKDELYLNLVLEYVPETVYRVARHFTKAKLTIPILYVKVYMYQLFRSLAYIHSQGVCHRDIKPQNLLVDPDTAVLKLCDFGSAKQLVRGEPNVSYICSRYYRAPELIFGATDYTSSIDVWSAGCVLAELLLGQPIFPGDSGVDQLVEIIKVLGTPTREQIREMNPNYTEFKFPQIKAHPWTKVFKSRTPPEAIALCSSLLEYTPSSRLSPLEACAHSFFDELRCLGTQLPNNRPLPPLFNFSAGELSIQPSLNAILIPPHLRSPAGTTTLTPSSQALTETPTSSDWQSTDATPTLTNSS
Sequence of Mitogen-activated protein kinase 1 (P28482 whole entry): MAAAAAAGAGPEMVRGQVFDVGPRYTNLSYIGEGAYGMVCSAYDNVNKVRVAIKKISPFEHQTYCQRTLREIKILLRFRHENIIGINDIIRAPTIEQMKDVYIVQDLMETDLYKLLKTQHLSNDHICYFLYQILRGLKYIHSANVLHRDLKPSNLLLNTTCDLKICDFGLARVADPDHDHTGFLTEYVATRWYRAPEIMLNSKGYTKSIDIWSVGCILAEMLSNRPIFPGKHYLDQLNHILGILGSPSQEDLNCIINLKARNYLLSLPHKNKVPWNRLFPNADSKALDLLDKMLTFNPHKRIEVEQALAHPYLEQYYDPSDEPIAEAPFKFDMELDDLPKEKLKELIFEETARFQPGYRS
Sequence of Aurora kinase B (Q96GD4 whole entry): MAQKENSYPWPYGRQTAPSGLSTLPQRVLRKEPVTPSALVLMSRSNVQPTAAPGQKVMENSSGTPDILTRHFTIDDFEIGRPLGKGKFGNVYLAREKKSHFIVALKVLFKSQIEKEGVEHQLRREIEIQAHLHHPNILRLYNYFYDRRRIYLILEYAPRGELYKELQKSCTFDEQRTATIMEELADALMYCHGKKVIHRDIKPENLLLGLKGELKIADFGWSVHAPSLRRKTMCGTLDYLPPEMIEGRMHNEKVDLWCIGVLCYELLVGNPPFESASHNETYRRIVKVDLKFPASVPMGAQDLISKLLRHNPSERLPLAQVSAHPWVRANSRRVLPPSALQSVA

Compound	IC50 [12] [nM]	IC50 (LNCaP) [nM]	Ratio IC50 (Homo sapiens)	half-life [14] [min]	half-life [15] [min]	other results
Cn1cc(/C=C2\Oc3cccc(O)c3C2=O)c2c(-c3ccc(C(=O)NCCO)cc3)ccnc21						IC50 [1]: 9700 nM; IC50 [2]: 5900 nM; IC50 [3]: 35500 nM; IC50 [4]: 50 nM; IC50 [5]: 10600 nM; IC50 [6]: 27700 nM; IC50 [7]: 27100 nM; IC50 [8]: 39200 nM; IC50 [9]: 50 nM; IC50 [10]: 6.5 nM; IC50 (Aurora kinase B): 22200 nM; IC50 [11]: 45900 nM
CN(C)C(=O)C1CCN(c2ccnc3c2c(/C=C2\Oc4cccc(O)c4C2=O)cn3C)CC1	0.67	1	46	20	> 30	IC50 [13]: 30 nM
Cn1cc(/C=C2\Oc3cccc(O)c3C2=O)c2c(N3CCC(CN)CC3)ccnc21		75	9			
Cn1cc(/C=C2\Oc3cccc(O)c3C2=O)c2c(-c3ccc(C(=O)N4CC5CCC(C4)O5)cc3)ccnc21	0.56	8	103	2	6	
Cn1cc(/C=C2\Oc3cccc(O)c3C2=O)c2c(N3CCOCC3)ccnc21		5	24			
Cn1cc(/C=C2\Oc3cccc(O)c3C2=O)c2c(N3CCC(C(N)=O)CC3)ccnc21	0.72	10	41			
CCn1cc(/C=C2\Oc3cccc(O)c3C2=O)c2c(-c3ccc(C(=O)N4CCN(CCO)CC4)cc3)ccnc21		4	98			IC50 [13]: 455 nM
CN1CCN(c2ccnc3c2c(/C=C2\Oc4cccc(O)c4C2=O)cn3C)CC1	2.75	3	63			
Cn1cc(/C=C2\Oc3cccc(O)c3C2=O)c2c(N3C4CCC3COC4)ccnc21		2	9			
Cn1cc(/C=C2\Oc3cc(O)cc(O)c3C2=O)c2c(-c3ccccc3)cccc21		1400				IC50 [13]: 1480 nM
Cn1cc(/C=C2\Oc3cc(O)cc(O)c3C2=O)c2c(-c3ccccc3)ccnc21	0.46	77	137	2	20	
Cn1cc(/C=C2\Oc3cccc(O)c3C2=O)c2c(-c3ccccc3)ccnc21	3.45		25.8		22	
CN(C)C(=O)c1ccccc1-c1ccnc2c1c(/C=C1\Oc3cccc(O)c3C1=O)cn2C		> 60000	32.8			
Cn1cc(/C=C2\Oc3cccc(O)c3C2=O)c2c(N3CCC(C(=O)N4CCOCC4)CC3)ccnc21		< 1	45	> 30	> 30	
Cn1cc(/C=C2\Oc3cccc(O)c3C2=O)c2c(N3CCC(N)CC3)ccnc21		240	6			
Cn1cc(/C=C2\Oc3cccc(O)c3C2=O)c2c(-c3ccc(C(=O)N4CCN(CCO)CC4)cc3)ccnc21	0.39	1	256	> 30	> 30	
Cn1cc(/C=C2\Oc3cccc(O)c3C2=O)c2c(-c3ccc(C(=O)N4CCOCC4)cc3)ccnc21		1	97	10	> 30	
CN1CCN(C(=O)c2ccc(-c3ccnc4c3c(/C=C3\Oc5cccc(O)c5C3=O)cn4C)cc2)CC1		9	70	24	28	
Cn1cc(/C=C2\Oc3cccc(O)c3C2=O)c2c(N3CC4CCC(C3)O4)ccnc21	0.38	2	274			
Cn1cc(/C=C2\Oc3cccc(O)c3C2=O)c2c(N3CCC(C(=O)N4CCN(CCO)CC4)CC3)ccnc21	1.85	1	13	14	> 30	IC50 [13]: 25 nM
CN1CCN(c2ccnc3c2c(/C=C2\Oc4cc(O)cc(O)c4C2=O)cn3C)CC1		110	46			IC50 [13]: 43 nM
CN1CCN(C(=O)C2CCN(c3ccnc4c3c(/C=C3\Oc5cccc(O)c5C3=O)cn4C)CC2)CC1		< 1	12	> 30	> 30	
Cn1cc(/C=C2\Oc3cc(O)ccc3C2=O)c2c(-c3ccccc3)ccnc21		1800	11			
CN(C)C(=O)c1ccc(-c2ccnc3c2c(/C=C2\Oc4cccc(O)c4C2=O)cn3C)cc1	0.55	4	65			
Cn1cc(/C=C2\Oc3cc(O)cc(O)c3C2=O)c2cccnc21	42	6500	1.7			IC50 [13]: 77 nM
Cn1cc(/C=C2\Oc3cccc(O)c3C2=O)c2c(N3CCC(C(=O)N4CC5CCC(C4)O5)CC3)ccnc21		1	26	16	> 30	IC50 [13]: 52 nM
CN(C)C(=O)c1cccc(-c2ccnc3c2c(/C=C2\Oc4cccc(O)c4C2=O)cn3C)c1		600	20.5			
